ChEMBL document CHEMBL1122377, “Nitrogen bridgehead compounds. 38. New antiallergic 4H-pyrido[1,2-a]pyrimidin-4-ones. 3” (1983)

system: Rattus norvegicus; test: Antiallergic activity after os administration using rat reaginic passive cutaneous anaphylaxis (PCA) test; insignificant activity; per os 10e3 umol/kg exhibited 31% protection; format: functional; settings: not given

CCOC(=O)c1cnc2n(c1=O)C(C)CCC2C(=O)Nc1ccccc1 (stereo unspecified) showed an Activity of 31%.

system: Rattus norvegicus; test: Antiallergic activity after intravenous administration using rat reaginic passive cutaneous anaphylaxis (PCA) test.; format: functional; settings: not given
How it was run: (§1)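 Inhibition in the rat reaginic PCA test after dosing; significance of each value judged by Student's t test.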

Compound CC1CCC(=NNc2ccccc2)c2ncc(C(=O)O)c(=O)n21 (stereo in doubt) has an ID50 of 0.3 µM/kg.

same assay, conditions: Rattus norvegicus, iv; read-out: ID50 (the source's name)

First: C[C@@H]1CC=C(Nc2ccccc2)c2ncc(C(=O)O)c(=O)n21
Second: CC1CC=C(Nc2ccccc2)c2ncc(C(=O)O)c(=O)n21 (stereo unspecified)
The ED50 of the first is higher: 100 µmol/kg for the first, 2.1 µmol/kg for the second.

Going from CC1CCC(C(=O)Nc2ccccc2)c2ncc(C(=O)O)c(=O)n21 (stereo unspecified) to CC1CCC(/C(S)=N/c2ccccc2)c2ncc(C(=O)O)c(=O)n21 (stereo unspecified), the ED50 rises from 0.56 µmol/kg to 9.1 µmol/kg.

Compared with CCO/N=C1\CCC(C)n2c1ncc(C(=O)OCC)c2=O (stereo unspecified), CCO/N=C1\CCC(C)n2c1ncc(C(=O)O)c2=O (stereo unspecified) is lower in ED50: 41.2 µmol/kg for the first, 24.3 µmol/kg for the second.

Compared with CC1CCCc2ncc(C(=O)O)c(=O)n21 (stereo unspecified), CC1CC/C(=N\O)c2ncc(C(=O)O)c(=O)n21 (stereo unspecified) is lower in ED50: 240 µmol/kg for the first, 19.4 µmol/kg for the second.

CCc1nc2n(c(=O)c1C(=O)O)C(C)CC/C2=N\O (stereo unspecified) and Cc1nc2n(c(=O)c1C(=O)O)C(C)CC/C2=N\O (stereo unspecified) cannot be ordered by ED50: > 100 µmol/kg for the first, > 100 µmol/kg for the second.

Going from CC1CC=C(N(C)c2ccccc2)c2ncc(C(=O)O)c(=O)n21 (stereo unspecified) to C[C@H]1CC=C(Nc2ccccc2)c2ncc(C(=O)O)c(=O)n21, the ED50 falls from > 100 µmol/kg to 1.2 µmol/kg.

First: CC1CC=C(Nc2ccccc2C(=O)O)c2ncc(C(=O)O)c(=O)n21 (stereo unspecified)
Second: Cc1ccccc1NC1=CCC(C)n2c1ncc(C(=O)O)c2=O (stereo unspecified)
The ED50 of the first is lower: 0.66 µmol/kg for the first, 5.4 µmol/kg for the second.

Going from CC1CC=C(Nc2cccc(C(=O)O)c2)c2ncc(C(=O)O)c(=O)n21 (stereo unspecified) to CC(=O)c1cccc(NC2=CCC(C)n3c2ncc(C(=O)O)c3=O)c1 (stereo unspecified), the ED50 falls from 0.62 µmol/kg to 0.36 µmol/kg.

Compared with CCOC(=O)c1cnc2n(c1=O)C(C)CC/C2=N\O (stereo unspecified), CC1CC/C(=N\N)c2ncc(C(=O)O)c(=O)n21 (stereo unspecified) is lower in ED50: 100 µmol/kg for the first, 42 µmol/kg for the second.

First: O=C(O)c1cc(=O)c2c(OCC(O)COc3cccc4oc(C(=O)O)cc(=O)c34)cccc2o1 [CROMOLYN SODIUM]
Second: CC1CC=C(Nc2ccc(C(=O)O)cc2)c2ncc(C(=O)O)c(=O)n21 (stereo unspecified)
The ED50 of the first is lower: 1 µmol/kg for the first, 3.5 µmol/kg for the second.

Going from CC1CC=C(Nc2ccc(F)cc2)c2ncc(C(=O)O)c(=O)n21 (stereo unspecified) to CC1CC=C(Nc2ccc(O)cc2)c2ncc(C(=O)O)c(=O)n21 (stereo unspecified), the ED50 falls from 8.6 µmol/kg to 2.93 µmol/kg.

Going from CC1CC=C(Nc2cccc(F)c2)c2ncc(C(=O)O)c(=O)n21 (stereo unspecified) to Cc1cccc(NC2=CCC(C)n3c2ncc(C(=O)O)c3=O)c1 (stereo unspecified), the ED50 falls from 1.4 µmol/kg to 0.74 µmol/kg.

CC1CCC(=NNc2ccccc2)c2ncc(C(=O)O)c(=O)n21 (stereo in doubt; 2) gave an ED50 of 0.6 µmol/kg.

system: Rattus norvegicus; test: Antiallergic activity after os administration using rat reaginic passive cutaneous anaphylaxis (PCA) test.; format: functional; settings: not given; how it was run: as §1

CC1CCC(/C=N/c2ccccc2)=C2NC=C(C(=O)O)C(=O)N21 (stereo unspecified) showed an Activity of 47%.

same assay, conditions: read-out: ID50 (the source's name)

In order of rising ED50:
1. CC1CC=C(Nc2ccc3ccccc3c2)c2ncc(C(=O)O)c(=O)n21 (stereo unspecified)  30.8 µmol/kg
2. CC1CC=C(Nc2cccc(C(=O)O)c2)c2ncc(C(=O)O)c(=O)n21 (stereo unspecified)  92.6 µmol/kg
3. CC1CC=C(Nc2ccc(O)cc2)c2ncc(C(=O)O)c(=O)n21 (stereo unspecified)  100 µmol/kg
4. CC1CC=C(Nc2ccc(C(=O)O)cc2)c2ncc(C(=O)O)c(=O)n21 (stereo unspecified)  277 µmol/kg

system: Rattus norvegicus; test: Antiallergic activity after iv administration using rat reaginic passive cutaneous anaphylaxis (PCA) test;ins means insoluble.; settings: not given

For CC1CCC(Nc2ccccc2)c2ncc(C(=O)O)c(=O)n21 (stereo unspecified), the ID50 was “Insoluble”.
For CC1CCC(C(=O)N(C)C)c2ncc(C(=O)O)c(=O)n21 (stereo unspecified), the ID50 was “Insoluble”.

system: Rattus norvegicus; test: Antiallergic activity after iv administration using rat reaginic passive cutaneous anaphylaxis (PCA) test;Compound is toxic at 100 umol/kg.; settings: not given

In order of falling ID50:
1. CC1CC=C(Nc2cccc(Br)c2)c2ncc(C(=O)O)c(=O)n21 (stereo unspecified)  10 µmol/kg
2. CC1CC=C(Nc2cccc(I)c2)c2ncc(C(=O)O)c(=O)n21 (stereo unspecified)  10 µmol/kg
